# Reference: paper PMC6468299 (Nucleic Acids Research, 2019)
# Marks after values point to notes of the source that are not given here.
# Assays:
# [1] = molecular target: T1, human mitochondrial DNA polymerase γ (Pol-γ exo-mutant) (Homo sapiens, UniProt P54098, D198A/E200A); assay: Pol-γ primer extension; type: biochemical
# T1 sequence (P54098 26-1239 D198A/E200A limits assumed): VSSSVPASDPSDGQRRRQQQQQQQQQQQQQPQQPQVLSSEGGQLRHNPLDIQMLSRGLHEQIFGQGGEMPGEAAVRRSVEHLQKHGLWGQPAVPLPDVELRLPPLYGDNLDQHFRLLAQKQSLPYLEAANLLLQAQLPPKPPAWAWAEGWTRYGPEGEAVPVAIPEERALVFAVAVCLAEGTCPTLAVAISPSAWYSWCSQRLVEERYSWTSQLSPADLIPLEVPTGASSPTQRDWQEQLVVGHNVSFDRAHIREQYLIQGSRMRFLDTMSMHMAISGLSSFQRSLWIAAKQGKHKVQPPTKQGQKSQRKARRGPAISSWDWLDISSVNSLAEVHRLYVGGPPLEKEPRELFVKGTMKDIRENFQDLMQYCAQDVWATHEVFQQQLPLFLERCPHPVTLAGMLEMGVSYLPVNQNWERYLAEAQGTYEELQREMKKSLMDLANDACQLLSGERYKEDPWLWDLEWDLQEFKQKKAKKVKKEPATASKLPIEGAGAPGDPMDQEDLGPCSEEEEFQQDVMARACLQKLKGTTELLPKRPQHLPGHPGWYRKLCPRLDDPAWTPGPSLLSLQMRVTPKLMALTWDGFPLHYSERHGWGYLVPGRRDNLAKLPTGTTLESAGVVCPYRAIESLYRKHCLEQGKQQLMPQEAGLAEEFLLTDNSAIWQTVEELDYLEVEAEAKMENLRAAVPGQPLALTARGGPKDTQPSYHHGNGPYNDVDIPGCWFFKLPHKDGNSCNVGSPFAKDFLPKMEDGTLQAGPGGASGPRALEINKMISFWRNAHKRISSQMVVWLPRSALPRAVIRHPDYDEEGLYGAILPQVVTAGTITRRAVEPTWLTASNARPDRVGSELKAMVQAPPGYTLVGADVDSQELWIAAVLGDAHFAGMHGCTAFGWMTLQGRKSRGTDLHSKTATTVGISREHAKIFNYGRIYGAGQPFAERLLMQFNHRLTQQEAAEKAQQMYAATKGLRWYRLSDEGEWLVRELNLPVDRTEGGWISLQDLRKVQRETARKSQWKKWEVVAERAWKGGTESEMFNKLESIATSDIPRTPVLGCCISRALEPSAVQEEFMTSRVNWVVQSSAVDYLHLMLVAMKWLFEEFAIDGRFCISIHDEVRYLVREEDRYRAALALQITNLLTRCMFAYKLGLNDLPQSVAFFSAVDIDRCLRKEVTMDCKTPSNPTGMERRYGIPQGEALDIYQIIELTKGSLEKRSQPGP
# Summary of the method: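 Exonuclease-deficient human Pol-γ (40 units) was used with 100 nM DNA template and 100 nM Atto-425-labelled 14-mer DNA primer. Substrate was 1 mM dNTP or 2′-F-NTP, or mixtures 100:1 to 1:100 (1:1 both 1 mM). Products were separated by fluorescence IEX-HPLC (ex 436/em 485 nm) at pH 11. Products under 1.0% peak area were called not detected.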
# DNA polymerase α (Pol-α) = molecular target: T2, DNA polymerase α (Pol-α) (Homo sapiens, UniProt P09884); assay: DNA polymerase inhibition assay, Pol-α; type: biochemical; conditions: Pol-α; 1 h, 3H-dTTP incorporation
# T2 sequence (P09884 1-1462): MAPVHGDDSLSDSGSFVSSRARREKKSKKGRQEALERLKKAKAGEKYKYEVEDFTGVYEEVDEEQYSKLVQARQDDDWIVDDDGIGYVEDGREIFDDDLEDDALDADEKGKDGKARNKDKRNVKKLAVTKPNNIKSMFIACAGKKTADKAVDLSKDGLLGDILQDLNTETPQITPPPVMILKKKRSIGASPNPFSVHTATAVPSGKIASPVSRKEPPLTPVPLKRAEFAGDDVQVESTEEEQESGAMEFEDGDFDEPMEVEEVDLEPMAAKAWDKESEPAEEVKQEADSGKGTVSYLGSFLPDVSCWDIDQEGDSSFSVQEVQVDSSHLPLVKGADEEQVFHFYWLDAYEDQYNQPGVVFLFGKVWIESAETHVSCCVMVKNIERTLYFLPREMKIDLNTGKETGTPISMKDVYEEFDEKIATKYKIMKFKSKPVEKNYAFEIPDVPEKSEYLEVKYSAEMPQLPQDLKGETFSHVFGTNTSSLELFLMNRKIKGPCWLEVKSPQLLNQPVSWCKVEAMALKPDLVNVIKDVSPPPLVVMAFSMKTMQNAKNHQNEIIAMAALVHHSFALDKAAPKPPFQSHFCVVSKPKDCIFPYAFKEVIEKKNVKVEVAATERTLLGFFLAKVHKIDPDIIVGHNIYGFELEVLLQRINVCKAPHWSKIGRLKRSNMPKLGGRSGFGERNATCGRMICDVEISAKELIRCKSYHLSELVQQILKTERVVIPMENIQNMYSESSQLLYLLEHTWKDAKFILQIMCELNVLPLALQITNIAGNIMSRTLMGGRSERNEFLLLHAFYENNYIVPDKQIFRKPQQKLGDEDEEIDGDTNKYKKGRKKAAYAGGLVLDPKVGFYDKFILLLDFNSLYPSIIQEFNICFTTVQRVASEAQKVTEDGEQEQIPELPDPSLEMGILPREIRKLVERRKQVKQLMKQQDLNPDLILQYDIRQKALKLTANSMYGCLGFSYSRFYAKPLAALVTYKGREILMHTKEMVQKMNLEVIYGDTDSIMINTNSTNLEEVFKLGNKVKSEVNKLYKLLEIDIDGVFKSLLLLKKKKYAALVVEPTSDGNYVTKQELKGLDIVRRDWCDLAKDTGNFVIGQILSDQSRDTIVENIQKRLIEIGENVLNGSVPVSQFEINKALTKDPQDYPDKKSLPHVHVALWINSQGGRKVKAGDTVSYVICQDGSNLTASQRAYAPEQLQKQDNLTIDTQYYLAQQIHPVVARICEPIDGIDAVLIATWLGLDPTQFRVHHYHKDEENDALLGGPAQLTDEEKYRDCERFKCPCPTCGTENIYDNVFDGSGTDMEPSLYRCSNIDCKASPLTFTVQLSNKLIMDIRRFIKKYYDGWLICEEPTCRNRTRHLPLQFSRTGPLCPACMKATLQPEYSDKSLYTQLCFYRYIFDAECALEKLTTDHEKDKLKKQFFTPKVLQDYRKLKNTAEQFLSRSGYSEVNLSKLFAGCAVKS
# [2] = system: human mitochondrial Pol-γ; conditions: absence of endogenous dNTPs; cited from earlier work
SMILES,% 2′-F product ([1]; F only),% Native product ([1]; Native only (no 2′-F-NTP)),% 2′-F product ([1]; Native:F ratio 1:1),% Native product ([1]; Native:F ratio 1:1),% 2′-F product ([1]; Native:F ratio 1:10),% Native product ([1]; Native:F ratio 1:10),% 2′-F product ([1]; Native:F ratio 1:100),% Native product ([1]; Native:F ratio 1:100),IC50 (DNA polymerase α (Pol-α)) [µM],IC90 (DNA polymerase α (Pol-α)) [µM],misincorporation frequency relative to the natural dTTP/dNTP [2] [%]
Nc1ncnc2c1ncn2[C@@H]1O[C@H](COP(=O)(O)OP(=O)(O)OP(=O)(O)O)[C@@H](O)[C@H]1F [2′-F-ATP],94.2^a %,95.9^a %,ND (not detected (integration peak area <1.0%)),96.3^a %,ND (not detected (integration peak area <1.0%)),97.1^a %,17.6^b %,79.8^b %,> 200,> 200,–
Nc1ccn([C@@H]2O[C@H](COP(=O)(O)OP(=O)(O)OP(=O)(O)O)[C@@H](O)[C@H]2F)c(=O)n1 [2′-F-CTP],94.0^a %,97.3^a %,ND (not detected (integration peak area <1.0%)),96.2^a %,4.4^b %,90.6^b %,30.9^b %,64.5^b %,> 200,> 200,–
Nc1nc2c(ncn2[C@@H]2O[C@H](COP(=O)(O)OP(=O)(O)OP(=O)(O)O)[C@@H](O)[C@H]2F)c(=O)[nH]1 [2′-F-GTP],73.9^a %,89.2^a %,ND (not detected (integration peak area <1.0%)),85.0^a %,ND (not detected (integration peak area <1.0%)),88.9^a %,23.7^b %,56.0^b %,> 200,> 200,16
O=c1ccn([C@@H]2O[C@H](COP(=O)(O)OP(=O)(O)OP(=O)(O)O)[C@@H](O)[C@H]2F)c(=O)[nH]1 [2′-F-UTP],87.3^a %,83.3^a %,ND (not detected (integration peak area <1.0%)),83.8^a %,2.9^b %,90.0^b %,7.6^b %,80.1^b %,> 200,> 200,0.5
"O=c1[nH]c(=O)n([C@@H]2O[C@H](COP(=O)(O)OP(=O)(O)OP(=O)(O)O)[C@@H](O)[C@@H]2F)cc1I [FIAU-TP, fialuridine triphosphate, reference compound]",94.4^a %,98.3^a %,4.5^b %,91.7^b %,44.0^b %,–,82.7^b %,–,0.27,13.7,125
